Laboratory results taken from ChEMBL document CHEMBL1833957, “P1-substituted symmetry-based human immunodeficiency virus protease inhibitors with potent antiviral activity against drug-resistant viruses” (J Med Chem, 2011).
pEC50: −log10 of the molar value.

What was measured:
[1] = AUC in rat at 5 mg/kg, po co-administered with 5 mg/kg of CYP3A4 inhibitor ritonavir; format: ADME, organism-based; settings: plasma
How it was run: (§1)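 Rats given 5 mg/kg orally together with 5 mg/kg ritonavir. Plasma Cmax is reported in μg/mL and AUC in μg h/mL.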

[2] = Cmax in rat at 5 mg/kg, po; format: ADME, organism-based; design: dose 5 mg/kg, route oral; settings: in vivo
How it was run: (§2)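 Rats given a single 5 mg/kg oral dose with no ritonavir. Plasma Cmax is reported in μg/mL and AUC in μg h/mL.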

[3] = test system: Human immunodeficiency virus 1; experiment: Antiviral activity against HIV1 A17 harboring protease L10F, V32I, M46I, I47V, Q58E and I84V mutant infected in human MT4 cells assessed as inhibition of virus-induced cell death after 5 days by MTT assay relative to wild type HIV1 pNL4-3; format: functional
[4] = Oral bioavailability in rat at 5 mg/kg co-administered with 5 mg/kg of CYP3A4 inhibitor ritonavir relative to iv dose without ritonavir co-administration; format: ADME, organism-based; settings: in vivo
How it was run: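 Rats given 5 mg/kg orally with 5 mg/kg ritonavir. Bioavailability (%) is calculated against an IV dose given without ritonavir.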

Rattus norvegicus = experiment: Ratio of AUC in rat at 5 mg/kg, po co-administered with 5 mg/kg CYP3A4 inhibitor ritonavir to AUC in rat at 5 mg/kg, po in the absence of CYP3A4 inhibitor ritonavir; format: ADME, organism-based; settings: in vivo
[5] = test system: Human immunodeficiency virus 1; experiment: Antiviral activity against wild type HIV1 pNL4-3 infected in human MT4 cells assessed as inhibition of virus-induced cell death after 5 days by MTT assay in presence of 50% human serum; format: functional, organism-based; settings: Human immunodeficiency virus 1, pNL4-3, MT4, 120 h
[6] = test system: Human immunodeficiency virus 1; experiment: Antiviral activity against wild type HIV1 pNL4-3 infected in human MT4 cells assessed as inhibition of virus-induced cell death after 5 days by MTT assay; format: functional, organism-based; settings: Human immunodeficiency virus 1, pNL4-3, MT4, 120 h
How it was run: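 EC50 measured against wild-type virus in MT-4 cells, with no human serum added.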

[7] = Oral bioavailability in rat at 5 mg/kg; format: ADME, organism-based; settings: in vivo
[8] = Metabolic stability in human liver microsomes assessed as disappearance of the compound after 20 mins; format: ADME, Microsome; settings: read-out: Drug metabolism
[9] = test system: Human immunodeficiency virus 1; experiment: Antiviral activity against HIV1 B26 harboring protease L33F, K45I, M46I, I50V, A71V and V82F mutant infected in human MT4 cells assessed as inhibition of virus-induced cell death after 5 days by MTT assay relative to wild type HIV1 pNL4-3; format: functional
Liver microsomes [10] = experiment: Metabolic stability in human liver microsomes assessed as disappearance of the compound after 20 mins in the presence of 0.4 uM CYP3A4 inhibitor ritonavir; format: ADME, Microsome
[11] = AUC in rat at 5 mg/kg, po; format: ADME, organism-based; design: dose 5 mg/kg, route oral; settings: plasma; how it was run: as §2
Liver microsomes [12] = experiment: Metabolic stability in human liver microsomes assessed as disappearance of the compound after 20 mins in the presence of 0.4 uM CYP3A4 inhibitor ritonavir
[13] = Cmax in rat at 5 mg/kg, po co-administered with 5 mg/kg of CYP3A4 inhibitor ritonavir; format: ADME, organism-based; design: dose 5 mg/kg, route oral; settings: in vivo; how it was run: as §1
[14] = test system: Human immunodeficiency virus 1; experiment: Antiviral activity against HIV1 harboring protease L10I, I13V, G16A, Q18H, L33F, N37D, M46I, I54V, G57R, Q61H,I62V, L63P, A71L, I72T, L76V, V77I, V82A, N88G, L90M, I93L mutant infected in human MT4 cells assessed as inhibition of virus-induced cell death after 5 days by MTT assay relative to wild type HIV1 pNL4-3; format: functional
[15] = test system: Human immunodeficiency virus 1; experiment: Antiviral activity against HIV1 isolate 1 harboring protease L10I, E35D, N37D, M46I, I54V, G57R, L63P, A71V, T74P, I84V, L90M, I93L mutant infected in human MT4 cells assessed as inhibition of virus-induced cell death after 5 days by MTT assay relative to wild type HIV1 pNL4-3; format: functional

Row | Compound | AUC [1] | Cmax [2] | fold change (FC) [3] | bioavailability [4] | Ratio AUC (Rattus norvegicus) | pEC50 [5] | pEC50 [6] | bioavailability [7] | metabolised at 20 min [8] | fold change (FC) [9] | Stability (Liver microsomes [10]) | AUC [11] | Stability (Liver microsomes [12]) | Cmax [13] | fold change (FC) [14] | fold change (FC) [15]
1 | COC(=O)N[C@H](C(=O)N[C@@H](Cc1ccccc1)C[C@H](O)[C@H](Cc1ccc(-c2ccccn2)cc1)NC(=O)[C@@H](NC(=O)OC)C(C)(C)C)C(C)(C)C | 4880 ng·h/mL | 280 ng/mL | 20 | > 100% | 25 | 7.72 | 8.22 | 7% | 40% | 29 | Stable | 190 ng·h/mL | Stable | 1550 ng/mL | – | –
2 | COC(=O)N[C@H](C(=O)N[C@@H](Cc1ccccc1)C[C@H](O)[C@H](Cc1ccc(-c2cccnc2)cc1)NC(=O)[C@@H](NC(=O)OC)C(C)(C)C)C(C)(C)C | 740 ng·h/mL | 180 ng/mL | 2 | 25% | – | 7.46 | 7.96 | 5% | 40% | 3 | Stable | 160 ng·h/mL | Stable | 430 ng/mL | 17 | 29
3 | COC(=O)N[C@H](C(=O)N[C@@H](Cc1ccccc1)C[C@H](O)[C@H](Cc1ccc(-c2ccncc2)cc1)NC(=O)[C@@H](NC(=O)OC)C(C)(C)C)C(C)(C)C | – | – | 2 | – | – | 7.47 | 7.89 | – | – | 3 | – | – | – | – | – | –
4 | COC(=O)N[C@H](C(=O)N[C@@H](Cc1ccccc1)C[C@H](O)[C@H](Cc1ccc(-c2ccc(F)nc2)cc1)NC(=O)[C@@H](NC(=O)OC)C(C)(C)C)C(C)(C)C | – | – | 12 | – | – | 7.85 | 8.52 | – | – | 14 | – | – | – | – | 7 | 58
5 | COC(=O)N[C@H](C(=O)N[C@@H](Cc1ccccc1)C[C@H](O)[C@H](Cc1ccc(-c2ccnc(F)c2)cc1)NC(=O)[C@@H](NC(=O)OC)C(C)(C)C)C(C)(C)C | – | – | 10 | – | – | 8.15 | 8.70 | – | – | 10 | – | – | – | – | 2 | 30
6 | COC(=O)N[C@H](C(=O)N[C@@H](Cc1ccccc1)C[C@H](O)[C@H](Cc1ccc(-c2ccc(C#N)nc2)cc1)NC(=O)[C@@H](NC(=O)OC)C(C)(C)C)C(C)(C)C | – | – | 8 | – | – | 7.64 | 8.22 | – | – | 12 | – | – | – | – | 3 | 16
7 | COC(=O)N[C@H](C(=O)N[C@@H](Cc1ccccc1)C[C@H](O)[C@H](Cc1ccc(-c2ccc(CO)nc2)cc1)NC(=O)[C@@H](NC(=O)OC)C(C)(C)C)C(C)(C)C | – | – | 0.2 | – | – | 7.35 | 7.85 | – | – | 0.6 | – | – | – | – | 2 | 12
8 | COC(=O)N[C@H](C(=O)N[C@@H](Cc1ccccc1)C[C@H](O)[C@H](Cc1ccc(-c2cnccn2)cc1)NC(=O)[C@@H](NC(=O)OC)C(C)(C)C)C(C)(C)C | – | – | 7 | – | – | 6.82 | 7.27 | – | – | 4 | – | – | – | – | – | –
9 | COC(=O)N[C@H](C(=O)N[C@@H](Cc1ccccc1)C[C@H](O)[C@H](Cc1ccc(-c2cncnc2)cc1)NC(=O)[C@@H](NC(=O)OC)C(C)(C)C)C(C)(C)C | – | – | 41 | – | – | 7.24 | 8.70 | – | – | 74 | – | – | – | – | – | –
10 | COC(=O)N[C@H](C(=O)N[C@@H](Cc1ccccc1)C[C@H](O)[C@H](Cc1ccc(-c2cnc3ccccc3c2)cc1)NC(=O)[C@@H](NC(=O)OC)C(C)(C)C)C(C)(C)C | 1850 ng·h/mL | 20 ng/mL | – | 63% | – | – | – | 1% | – | – | – | 30 ng·h/mL | – | 220 ng/mL | – | –
11 | COC(=O)N[C@H](C(=O)N[C@@H](Cc1ccccc1)C[C@H](O)[C@H](Cc1ccc(-c2ccccc2)cc1)NC(=O)[C@@H](NC(=O)OC)C(C)(C)C)C(C)(C)C | – | – | 21 | – | – | 7.02 | 8.40 | – | – | 12 | – | – | – | – | – | –
12 | COC(=O)N[C@H](C(=O)N[C@@H](Cc1ccccc1)C[C@H](O)[C@H](Cc1ccc(-c2cccc(CO)c2)cc1)NC(=O)[C@@H](NC(=O)OC)C(C)(C)C)C(C)(C)C | – | – | 1 | – | – | 7.04 | 7.68 | – | – | 1 | – | – | – | – | 4 | 52
13 | COC(=O)N[C@H](C(=O)N[C@@H](Cc1ccccc1)C[C@H](O)[C@H](Cc1ccc(-c2ccc(CO)cc2)cc1)NC(=O)[C@@H](NC(=O)OC)C(C)(C)C)C(C)(C)C | 10 ng·h/mL | – | 2 | 0.3% | – | 7.74 | 8.30 | 0% | – | 2 | – | – | – | 10 ng/mL | 2 | 45
14 | CNC(=O)c1ccc(-c2ccc(C[C@H](NC(=O)[C@@H](NC(=O)OC)C(C)(C)C)[C@@H](O)C[C@H](Cc3ccccc3)NC(=O)[C@@H](NC(=O)OC)C(C)(C)C)cc2)cc1 | – | – | 1 | – | – | 7.25 | 8.40 | – | – | 1 | – | – | – | – | 1 | 7
15 | CNC(=O)c1cccc(-c2ccc(C[C@H](NC(=O)[C@@H](NC(=O)OC)C(C)(C)C)[C@@H](O)C[C@H](Cc3ccccc3)NC(=O)[C@@H](NC(=O)OC)C(C)(C)C)cc2)c1 | – | – | 0.4 | – | – | 6.07 | 6.80 | – | – | 0.5 | – | – | – | – | – | –
16 | COC(=O)N[C@H](C(=O)N[C@@H](Cc1ccccc1)C[C@H](O)[C@H](Cc1ccc(-c2ccc(C(C)=O)cc2)cc1)NC(=O)[C@@H](NC(=O)OC)C(C)(C)C)C(C)(C)C | 220 ng·h/mL | – | 9 | 27% | – | 8.52 | 9.00 | 0% | – | 8 | – | – | – | 50 ng/mL | 4 | 28
17 | COC(=O)N[C@H](C(=O)N[C@@H](Cc1ccccc1)C[C@H](O)[C@H](Cc1ccc(-c2ccc(OC)cc2)cc1)NC(=O)[C@@H](NC(=O)OC)C(C)(C)C)C(C)(C)C | 270 ng·h/mL | – | 48 | 14% | – | 8.52 | 9.00 | 0% | – | 30 | – | – | – | 50 ng/mL | 18 | 34
18 | COC(=O)N[C@H](C(=O)N[C@@H](Cc1ccccc1)C[C@H](O)[C@H](Cc1ccc(-c2ccc(O)cc2)cc1)NC(=O)[C@@H](NC(=O)OC)C(C)(C)C)C(C)(C)C | – | – | 3 | – | – | 7.15 | 7.89 | – | – | 3 | – | – | – | – | – | –
19 | COC(=O)N[C@H](C(=O)N[C@@H](Cc1ccccc1)C[C@H](O)[C@H](Cc1ccc(-c2cccc(N)c2)cc1)NC(=O)[C@@H](NC(=O)OC)C(C)(C)C)C(C)(C)C | 70 ng·h/mL | 100 ng/mL | 3 | 5% | – | 7.70 | 8.30 | 1% | – | 3 | – | 20 ng·h/mL | – | 100 ng/mL | 1 | 9
20 | COC(=O)N[C@H](C(=O)N[C@@H](Cc1ccccc1)C[C@H](O)[C@H](Cc1ccc(-c2ccc(N)cc2)cc1)NC(=O)[C@@H](NC(=O)OC)C(C)(C)C)C(C)(C)C | – | – | 7 | – | – | 7.42 | 8.22 | – | – | 9 | – | – | – | – | 7 | 45
21 | COC(=O)N[C@H](C(=O)N[C@H](Cc1ccc(-c2ccccn2)cc1)C[C@H](O)[C@H](Cc1ccccc1)NC(=O)[C@@H](N1CCN(Cc2cccc(C(C)(C)O)n2)C1=O)C(C)(C)C)C(C)(C)C | – | – | 3 | – | – | – | – | – | – | 7 | – | – | – | – | 2 | 57
22 | Cc1cccc(C)c1OCC(=O)N[C@@H](Cc1ccccc1)[C@@H](O)C[C@H](Cc1ccccc1)NC(=O)[C@H](C(C)C)N1CCCNC1=O [LOPINAVIR] | – | – | 59 | – | – | – | – | – | – | 211 | – | – | – | – | 234 | 62
